Measurements pooled from the literature.
Lines come from different studies, so protocols differ.
Target: Mu-type opioid receptor (OPRM1, Homo sapiens, UniProt P35372)
Effect on: ligand displacement

| SMILES | test | setting | inhibition [%] |
| --- | --- | --- | --- |
| CN1CCN(CCCOc2ccc(=O)n(-c3ccc(Cl)c(Cl)c3)n2)CC1 |  | 1 µM | 17.2 |
| CCN(CC)c1ccc(C2Nc3ccc(C(=O)c4ccccc4)cc3NC3=C2C(=O)CC(C)(C)C3)cc1 (centres unmarked) | radioligand | 10 µM | 9 |
| O=C1N=C(N2CCCCN2)S/C1=C\c1ccc(F)cc1O | radioligand | 10 µM | < 10 |
| O=C(Nc1ccc(S(=O)(=O)N2CCC(Cl)CC2)cc1)c1ccc([N+](=O)[O-])o1 | radioligand | 10 µM | 1 |
| O=C(c1ccc(Cl)cc1)N(Cc1ccccc1)C1CCCCC1 |  | 10 µM | 10.9 |
| Ic1cccc2cnccc12 | radioligand | 10 µM | -4 |
| N#Cc1cc(Cn2c(N3CCCC3)nc3ccccc32)ccc1F |  | 10 µM | -6.78 |
| CCN(Cc1ccccc1C(F)(F)F)C(=O)C1CCN(S(=O)(=O)c2ccc3[nH]ncc3c2)CC1 | radioligand | 10 µM | 5 |
| CCCNc1nc2ccccc2n1Cc1ccc(Cl)cc1 |  | 10 µM | 12.4 |
| COc1ccc(-n2nc(OCCCN3CCCCC3)ccc2=O)cc1 |  | 1 µM | 45.8 |
| COc1cc(NC(C)=O)c(Cl)cc1C(=O)Nc1nccs1 |  | 10 µM | -5.3 |
